DYRK1A inh = Dyrk1A (rat) kinase inhibition; Q63470; ADP-Glo luminescence, NFATc1 peptide; inhibition, % at 12.5 µM; hit rate 0.43% among 310,000; in the data active = inhibition above about 50%;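 also: plate controls were vehicle with enzyme for no effect and no enzyme for full effect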
ARNT-TACC3 inh = disruptors of human ARNT/TACC3 interaction; AlphaScreen His-ARNT PAS-B/GST-TACC3 binding, luminescence; TACC3 fragment carries E629A point mutation; AID 623870; inhibition, % at 9.99 µM; hit rate 0.66% among 390,000;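 active = mean inhibition of replicates at least 50% and at least half of replicates each reaching 50%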;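 also: 0% = complete ARNT plus TACC3 wells and 100% = ARNT alone without TACC3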
CAL PDZ FP-1 = blocks peptide binding to human CAL PDZ domain. Q9HD26. purified CAL PDZ, TMR-peptide fluorescence polarization, 1 h. inhibition, % at 20 µM. hit rate 0.02% among 330,000. AID 504414;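 active = highest replicate inhibition of at least 40%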;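 also: plate controls were DMSO neutral control wells for no effect and unlabeled competitor peptide control wells for full effect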
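System: purified tagged CAL PDZ domain construct (CerCALP). Schedule: 1 h incubation at room temperature before polarization reading. Medium: 25 mM sodium phosphate pH 7.4, 150 mM NaCl, TCEP, IgG, Thesit. Read-out: percent inhibition from loss of millipolarization. Measured by: FP readout, S and P plane fluorescence. Probe or stimulus: fluorescent TMR peptide probe.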
CAL PDZ FP-2 = blocks peptide binding to the human CAL PDZ domain | purified CAL PDZ, TMR-peptide fluorescence polarization, 1 h | inhibition, % at 24.9 µM | hit rate 0.92% among 300,000 | AID 602252;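 active = mean inhibition of at least 30% with at least half of replicates also reaching 30%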;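 also: 0% = DMSO neutral control and 100% = excess unlabeled competitor peptide PRC23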
ARNT Alpha ctr-1 = interferes with AlphaScreen signal, flagging false ARNT-TACC3 hits. shares compounds with ARNT-TACC3 inh. His-ARNT PASB-GST AlphaScreen artifact counter-screen, luminescence. AC50, µM (titrated, usually from 68 µM), for inactives: at the top dose activity change, negative = signal decrease. hit rate 50% among 1,200. AID 651705;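 active = every separate test run was called active for a drop in luminescence, with AC50 within twice the top valid dose, actives reach about 71 µM in these data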
ARNT Alpha ctr-2 = counter-screen for ARNT-TACC3 inhibitors: AlphaScreen artifacts. Dual-tagged His-ARNT PASB-GST AlphaScreen artifact counter-screen. AC50, µM. shares compounds with ARNT-TACC3 inh. hit rate 70% among 45;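 active = luminescence drop, with half-maximal potency fitted within twice the sample's top valid dose, cut at about 70 µM in these data; inactive = the rest, including signal moving the wrong way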
Active calls of the source: *; / = no result given; + = active, no number; [ ] = remark or other dose. The list is not random: actives were taken first. Their share in the collection is about 1.4%.

SMILES	DYRK1A inh	ARNT-TACC3 inh	CAL PDZ FP-1	CAL PDZ FP-2	ARNT Alpha ctr-1	others
O=C(Nc1nnc(SCc2ccc(F)cc2)s1)c1ccccn1	2	79*	0	-1	17µM*
C[C@@H]1CCCCO[C@H](CN(C)Cc2ccc(C(F)(F)F)cc2)[C@H](C)CN([C@H](C)CO)C(=O)c2cc(NC(=O)CCC(F)(F)F)ccc2O1	/	4	/	/	/
C[C@H](CO)N1C[C@H](C)[C@H](CN(C)Cc2ccccc2)Oc2ncc(C#CC3(O)CCCC3)cc2C1=O	/	1	/	/	/
CCOC(=O)CC(NC(=O)Cc1ccc(F)cc1)c1ccccc1Cl (configuration not stated)	-4	22*	0	0	-4%
O=C(C[C@H]1C[C@@H]2c3cc(NC(=O)NC4CCCCC4)ccc3O[C@@H]2[C@@H](CO)O1)NCCc1ccccc1	/	0	/	/	/
CCN(CC)CCCNc1nc2ccccc2c2[nH]c3ccc(OC)cc3c12	14	57*	13	-3	-34%
Cn1c(C(=O)NCc2ccccn2)cc2c(=O)n(C)c3ccccc3c21	19	-3	-1	/	/
O=C(c1cc(-c2ccccc2)on1)N1CCC(N2CCOCC2)CC1	/	/	/	/	0%[38 µM]
CCOc1ccc(C2=Nn3c(nnc3-c3ccccn3)SC2)cc1	-1	63*	-6	-1	-27%
CCCCCN1CC(=O)N2[C@@H](Cc3c([nH]c4ccccc34)C2(C)C)C1=O	4	-17	-1	-1	/
c1ccc(-c2cn(C[C@H]3CC[C@@H]([C@@H]4CC[C@H](Cn5cc(-c6ccccn6)nn5)O4)O3)nn2)nc1	-1	66*	1	-1	11µM*
CCCNC(=O)N1[C@H](C#N)[C@H](c2ccc(-c3ccc(C(=O)N(C)C)cc3)cc2)[C@@H]1CO	/	-10	/	/	/
N[C@@H]1CC[C@@H](CCn2cc(-c3ccccn3)nn2)O[C@H]1CO	/	76*	/	/	3.8µM*
C[C@@H]1CCCCO[C@H](CN(C)C(=O)Nc2ccc(F)cc2)[C@H](C)CN([C@@H](C)CO)C(=O)c2cc(NC(=O)CCC(F)(F)F)ccc2O1	/	0	/	/	/
CN1CCc2c(sc3c2C(=O)NC(c2ccccn2)N3)C1 (configuration not stated)	5	+	0	-1	68µM*
Oc1cc(NCCN2CCOCC2)cc2cccnc12	19	59*	1	0	11µM*
O=C(NCCCn1ccnc1)C(=O)NCC1OCCN1S(=O)(=O)c1ccc(Cl)cc1 (configuration not stated)	3	58*	-1	/	70µM*
COc1ccc(-n2c(Cc3cc(=O)[nH]c(=O)[nH]3)nnc2SCC(=O)N2CCC(C)CC2)cc1	-6	/	0	2	/
COC(=O)c1[nH]c2ccc(C)cc2c1NC(=O)c1ccccc1[N+](=O)[O-]	-2	54*	1	0	-6%
CCCNC(=O)N1C[C@H](C)[C@H](OC)CN(C)C(=O)c2cc(NC(=O)CCC)ccc2OC[C@H]1C	/	-3	/	/	/
C[C@@H]1CN([C@@H](C)CO)C(=O)Cc2cc(NC(=O)CCC(F)(F)F)ccc2O[C@H]1CN(C)Cc1ccc(C(F)(F)F)cc1	/	-3	/	/	/
O=C(CSc1ccc2nnc(-c3ccccn3)n2n1)Nc1ccccc1F	-4	53*	-2	-2	-34%
O=C1NNC(c2ccccc2)=N/C1=C\c1ccccc1	-1	11	0	-2	/
COC(=O)[C@H](C)N(Cc1ccc(Cl)c(Cl)c1)S(=O)(=O)CCN1CCN(c2ccccc2)CC1	3	4	-1	0	/
CC(Nc1nc(-c2ccccn2)nnc1-c1ccccc1)c1ccccc1 (configuration not stated)	/	/	/	/	2.3µM*
SMILES	DYRK1A inh	ARNT-TACC3 inh	CAL PDZ FP-1	CAL PDZ FP-2	ARNT Alpha ctr-1	others
O=S1(=O)CCOC[C@H](Cc2ccccc2)N1Cc1cccc(Cl)c1	32	-9	0	-3	/
C[C@H]1CCCCO[C@H](CN(C)S(C)(=O)=O)[C@@H](C)CN([C@@H](C)CO)C(=O)c2cc(NS(C)(=O)=O)ccc2O1	/	-3	/	/	/
O=S(=O)(N[C@H]1CC[C@@H](CCn2cc(-c3ccccn3)nn2)O[C@@H]1CO)c1cccc(F)c1	/	68*	/	/	34µM*
O=C(Nc1nc(-c2ccccn2)cs1)C12CC3CC(CC(O)(C3)C1)C2	2	71*	-1	-2	62µM*
COc1ccc(CCNC(=O)CSCC(=O)Nc2ccccc2)cc1OC	/	-4	0	-4	/
O=C(NCCc1ccccc1)[C@@H]1[C@@H](CO)[C@@H]2Cn3c(cccc3=O)[C@H]1N2C(=O)C1CCCC1	/	-6	/	/	/
O=C1C(Cl)=C(Nc2ccc3cn[nH]c3c2)C(=O)c2ccccc21	5	-5	/	4	/
O=C(CNCc1ccccn1)Nc1ccc([N+](=O)[O-])cc1C(=O)Nc1ccccc1F	-1	62*	-2	1	28µM*

High-throughput results from PubChem.
